Measured values: ChEMBL document CHEMBL1122464 (J Med Chem, 1983)
The source made the active and inactive calls. The calls are words filed in the database; no cut-off is given here.

Tests used:
L1210 = assay: Reduce in the cell count when drug added to the murine L1210 leukemia cell cultures for 70 h; assay type: functional; settings: Mus musculus, L1210, 70 h; read-out: ID50 (the source's name)
[1] = Chromatographic measure of drug lipophilicity; assay type: physicochemical
P388 [2] = assay: Optimal dose administered intraperitoneally in; assay type: functional, Mus musculus
[3] = Half life of the drug was determined in the presence of 2-mercaptoethanol; assay type: ADME; settings: solution containing 2-mercaptoethanol
Nucleic Acid = assay: Binding constant to poly (dA-dT) was determined in calf thymus DNA by a fluorometric method; assay type: functional
P388 [4] = assay: Percent increase in the life span of treated mice over a group of control mice injected with p388 tumor alone when administered intraperitoneally (9) as a solution in 0.1 mL of 30%,v/v, ethanol/water; assay type: functional, Mus musculus
[5] = Acid dissociation constant was determined; assay type: ADME
Procedure, shortened: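 Acridine pKa measured spectrophotometrically in 20% aqueous DMF. Values in parentheses were not measured directly: they were obtained by subtracting 0.25 pKa unit from values determined for the corresponding de-1'-NHSO2CH3 derivatives.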

P388 [6] = assay: Percent increase in the life span of treated mice over a group of control mice injected with p388 tumor alone when administered intraperitoneally (>500) as a solution in 0.1 mL of 30%,v/v, ethanol/water; Inactive; assay type: functional; settings: Mus musculus

Row | Compound | IC50 (L1210) [nM] | Rm [1] | half-life [3] [min] | pKa [5] | OD (P388 [2]) [mg/kg/day] | K (Nucleic Acid) [M⁻¹] | ILS (P388 [4]) [%] | ILS (P388 [6])
1 | CS(=O)(=O)Nc1ccc(Nc2c3ccccc3nc3ccccc23)cc1 | 35 | 0 | 0.92 |  | 66 |  |  | 
2 | COc1cc(NS(C)(=O)=O)ccc1Nc1c2ccccc2nc2ccccc12 [AMSACRINE] |  | 0.18 | 1.8 |  |  | 290000 | 111 | 
3 | COc1cc(NS(C)(=O)=O)cc(OC)c1Nc1c2ccccc2nc2ccccc12 | 4900 | 0.36 | > 70 | 7.63 |  |  |  | inactive

Second part, led by results:

Row | IC50 (L1210) [nM] | Rm [1] | half-life [3] [min] | pKa [5] | Compound | OD (P388 [2]) [mg/kg/day] | K (Nucleic Acid) [M⁻¹] | ILS (P388 [4]) [%] | ILS (P388 [6])
4 | 100 | 0.15 | 54 |  | Cc1cc(NS(C)(=O)=O)ccc1Nc1c2ccccc2nc2ccccc12 |  | 380000 |  | 
5 | > 10000 | 0.41 | > 70 | 7.6 | Cc1cc(NS(C)(=O)=O)cc(C)c1Nc1c2ccccc2nc2ccccc12 |  |  |  | inactive
